These results are taken from ChEMBL document CHEMBL1140910, “Fluorinated benzyloxyphenyl piperidine-4-carboxamides with dual function against thrombosis: inhibitors of factor Xa and platelet aggregation” (J Med Chem, 2009).

For assay [1], the system named is Plasma. Description: Anticoagulant activity in human plasma assessed as concentration required to double the activated partial thromboplastin time. In kind it is functional. In outline:
(§1)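 Pooled lyophilized human plasma with aPTT reagent and 0.025 mol/L CaCl2; inhibitor or solvent at increasing concentrations incubated with plasma 3 min at 37 °C. Clotting time read on a coagulometer against control plasma, triplicate measurements; concentration giving 2-fold aPTT prolongation calculated from concentration-response curves.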

Assay [2] in a line: Inhibition of bovine alpha-chymotrypsin by amydolitic assay. On the set-up: species or system Bos taurus. In outline: (§2)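 Bovine α-chymotrypsin (0.4 µg/mL) in 50 mM Tris pH 7.5 with 50 mM CaCl2, incubated with compound (final 10 nM–0.25 mM) or DMSO 10 min at 25 °C. Substrate 0.185 mM N-succinyl-Ala-Ala-Pro-Phe-p-nitroanilide added; 405 nm read 5 min at 25 °C. Initial-rate IC50 (≥3 determinations) converted to Ki by Cheng-Prusoff.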

Assay [3] has as its target Prothrombin (Bos taurus) (UniProt P00735). Description: Inhibition of bovine factor 2a at 250 uM by amydolitic assay. An outline of the steps:
(§3)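 Bovine thrombin (0.41 U/mL) in 10 mM Tris pH 8 with 0.15 M NaCl and 0.1% PEG 6000, compound (final 10 nM–0.25 mM, ≤2% DMSO) for 30 min at 25 °C, then 0.050 mM S-2238.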

The target of assay [4] is T1, Coagulation factor X (Homo sapiens, UniProt P00742). The assay can be described thus: Inhibition of human factor 10a by amydolitic assay. An outline of the steps:
(§4)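 Human factor Xa (2 nM) in 10 mM Tris pH 8, 0.15 M NaCl, 0.1% PEG 6000, preincubated 30 min at 25 °C with compound (final 10 nM–0.25 mM, ≤2% DMSO). Started with 0.04 mM S-2765; p-nitroanilide release at 405 nm for 5 min, 25 °C. Initial velocities give IC50 (≥3 determinations), Ki by Cheng-Prusoff.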

Assay [5] has as its system Platelet. The assay can be described thus: Inhibition of ADP-induced platelet aggregation in human platelet rich plasma. The assay is classed as functional. An outline of the steps:
(§5)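 Citrated human venous blood spun 800 rpm 15 min at 21 °C for PRP, platelets adjusted to 230000 µL-1 with PPP. PRP preincubated with compound (final 10 µM–1 mM, 0.5% DMSO) 5 min at 37 °C with stirring, then 10 µM final ADP or epinephrine. Turbidimetric (Born) transmittance at 640 nm over 5 min. IC50 from sigmoid fit, ≥3 determinations in duplicate, mean ± SEM.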

In assay [6] the test system is Platelet. Description: Inhibition of epinephrine-induced platelet aggregation in human platelet rich plasma. In kind it is functional. In outline: as §5
In assay [7] the target is Prothrombin (Bos taurus, UniProt P00735). The assay can be described thus: Inhibition of bovine factor 2a by amydolitic assay. An outline of the steps:
as §3

The species named for assay [8] is Bos taurus. The assay can be described thus: Inhibition of bovine alpha-chymotrypsin at 250 uM by amydolitic assay. An outline of the steps: as §2
In assay [9] the target is T1, Coagulation factor X. Description: Inhibition of human factor 10a at 250 uM by amydolitic assay. In outline:
as §4

Assay [10] deals with Plasma. Description: Anticoagulant activity in human plasma assessed as effect on double the activated partial thromboplastin time upto 1 mM. The assay is classed as functional, cell-free. An outline of the steps: as §1

SMILES strings stand for the structures. The source made the active and inactive calls. No cut-off for these calls is given here. Some results are limits rather than exact numbers.

T1 sequence (P00742 41-179 limits assumed): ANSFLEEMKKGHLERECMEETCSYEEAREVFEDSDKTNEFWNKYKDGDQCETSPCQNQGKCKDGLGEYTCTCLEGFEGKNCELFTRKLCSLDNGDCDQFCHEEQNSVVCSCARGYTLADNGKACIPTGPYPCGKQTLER
T1 sequence (P00742 235-488 limits assumed): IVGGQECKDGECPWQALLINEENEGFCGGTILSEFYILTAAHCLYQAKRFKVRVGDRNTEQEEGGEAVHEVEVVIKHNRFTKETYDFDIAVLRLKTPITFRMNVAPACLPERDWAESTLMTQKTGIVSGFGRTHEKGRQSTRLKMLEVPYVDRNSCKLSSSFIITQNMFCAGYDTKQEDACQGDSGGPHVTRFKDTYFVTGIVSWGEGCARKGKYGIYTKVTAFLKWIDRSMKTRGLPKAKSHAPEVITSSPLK

Take `O=C(Nc1cccc(OCc2ccc(-c3cccc(F)c3)cc2)c1)C1CCNCC1`: the 2PT in [1] was determined as 205 µM. The Ki in [2] is 31 µM; in assay [4], 0.177 µM. Besides, the inhibition in [3] is less than 30%. Further, the IC50 in assay [5] is 34.7 µM; in assay [6], 14.4 µM.
Regarding `N=C(N)N1CCCC(C(=O)Nc2cccc(OCc3ccc(F)cc3)c2)C1` (centres undefined), the figures for the Ki in [7] and in assay [4] were 160 µM and 57 µM, respectively. The molecule also came in with an IC50 in assay [5] of 274 µM.
`O=C(Nc1cccc(OCc2ccc(-c3ccccc3)cc2)c1)C1CCCNC1` (centres undefined): the inhibition in assay [3] is less than 30%. In [4], this molecule had a Ki of 2.5 µM. The IC50 amounted to 153 µM in assay [5] and 87 µM in [6].
In the case of `O=C(Nc1cccc(OCc2ccc(-c3ccccc3F)cc2)c1)C1CCNCC1`, the inhibition in assay [3] and in [8] was less than 30% each time. The molecule also displayed a Ki in assay [4] of 0.767 µM. In assay [5], this molecule yielded an IC50 of 62.7 µM.
As for `O=C(Nc1cccc(OCc2ccccc2)c1)C1CCCNC1` (centres undefined), the inhibition in [3] and in [9] was less than 30% throughout. The IC50 in [5] came out at 128 µM.
On to `N=C(N)N1CCC(C(=O)Nc2cccc(OCc3ccc(F)cc3)c2)CC1`, for which the Ki was 20.8 µM in assay [7] and 33.8 µM in assay [4]. The molecule also gave an IC50 in assay [5] of 768 µM.
For the molecule `O=C(Nc1cccc(OCc2ccc(-c3cc(F)ccc3F)cc2)c1)C1CCNCC1`, the inhibition in [3] and in assay [8] was less than 30% throughout. This molecule also registered a Ki in assay [4] of 1.27 µM.
`O=C(Nc1cccc(OCc2ccc(-c3c(F)cccc3F)cc2)c1)C1CCNCC1`: the inhibition in [3] and in assay [8] was less than 30% in each case. In addition, the affinity in [4], expressed as Ki, was 1.45 µM.
Turning to `O=C(Nc1cccc(OCc2ccc(-c3cc(F)c(F)c(F)c3)cc2)c1)C1CCNCC1`, the inhibition in assay [3] and in assay [8] was less than 30% throughout. The affinity in [4] corresponds to a Ki of 0.666 µM. For the same molecule, the IC50 in assay [5] is 76.7 µM.
With `O=C(Nc1ccc(OCc2ccc(F)cc2)cc1)C1CCCNC1` (centres undefined), the inhibition in assay [3] and in [9] was less than 30% throughout. The IC50 in assay [5] was found to be 116 µM; in assay [6], 90 µM.
On to `O=C(Nc1cccc(OCc2ccc(-c3cccc(F)c3F)cc2)c1)C1CCNCC1`, for which the results for the Ki in [2] and in assay [4] were 60 µM and 0.548 µM, respectively. In assay [3], this molecule yielded an inhibition of less than 30%.
Take `O=C(Nc1cccc(OCc2ccc(-c3cc(F)cc(F)c3)cc2)c1)C1CCNCC1`: the 2PT in [1] was found to be 190 µM. Moreover, the Ki in assay [2] was 60.3 µM; in assay [4], 0.13 µM. The molecule further showed an inhibition in [3] of less than 30%. For the same molecule, the IC50 amounted to 27.8 µM in [5] and 17 µM in [6].
Consider `O=C(Nc1cccc(OCc2ccc(-c3ccccc3)cc2)c1)C1CCNCC1`, for which the inhibition in assay [3] was less than 30%. The molecule further showed a Ki in assay [4] of 1 µM. The IC50 is 111 µM in [5] and 54 µM in assay [6].
As to `O=C(Nc1cccc(OCc2ccc(-c3ccc(F)cc3)cc2)c1)C1CCNCC1`, the inhibition in [3] and in assay [8] was less than 30% in each case. Also, in [4], the Ki amounted to 3.87 µM. Also, the values for the IC50 in [5] and in [6] were 35 µM and 19 µM, respectively.
For `O=C(Nc1cccc(OCc2ccc(F)cc2)c1)C1CCNCC1`, the inhibition in [3] and in [9] was less than 30% in each case. The IC50 in [5] is 68 µM; in assay [6], 36 µM.
For `N=C(N)N1CCCC(C(=O)Nc2cccc(OCc3ccc(-c4ccccc4)cc3)c2)C1` (centres undefined), the results for the Ki in assay [7] and in assay [4] were 31.3 µM and 2 µM, respectively. The same molecule yielded an IC50 in assay [5] greater than 1000 µM.
With `CCCCCCOc1ccc(NC(=O)C2CCCNC2)cc1` (centres undefined), the inhibition in assay [3] and in assay [9] was less than 30% in each case. Further, the results for the IC50 in assay [5] and in assay [6] were 85 µM and 43 µM, respectively.
Consider `O=C(Nc1ccc(OCc2ccc(F)cc2)cc1)C1CCNCC1`, for which the inhibition in [3] and in assay [9] was less than 30% each time. In addition, the results for the IC50 in assay [5] and in assay [6] were 121 µM and 93 µM, respectively.
`O=C(Nc1ccc(OCc2ccc(-c3ccccc3)cc2)cc1)C1CCNCC1` showed an inhibition in assay [3] of less than 30%. The molecule further registered a Ki in [4] of 126 µM. For the same molecule, the IC50 in assay [5] worked out at 135 µM.
For `O=C(Nc1cccc(OCc2ccccc2)c1)C1CCNCC1`, the outcome in assay [10] was inactive. The inhibition in [3] and in assay [9] was less than 30% throughout. In [5], this molecule yielded an IC50 of 229 µM.
Turning to `O=C(Nc1cccc(OCc2ccc(-c3ccc(F)cc3F)cc2)c1)C1CCNCC1`, the Ki in [7] turned out to be 54 µM; in assay [4] it was 0.512 µM. In assay [5], the IC50 amounted to 98.8 µM. Also, the inhibition in [8] is less than 30%.
As for `O=C(Nc1cccc(OCc2ccc(-c3ccc(C(F)(F)F)cc3)cc2)c1)C1CCNCC1`, the 2PT in assay [1] worked out at 140 µM. The inhibition in assay [3] and in assay [8] was less than 30% each time. In addition, the Ki in [4] was 0.057 µM. The IC50 in assay [5] came out at 65.7 µM.
For the molecule `O=C(Nc1ccc(OCc2ccc(-c3ccccc3)cc2)cc1)C1CCCNC1` (centres undefined), the inhibition in assay [3] and in [9] was less than 30% in each case. The molecule also returned an IC50 in assay [5] of 125 µM.
For the molecule `N=C(N)N1CCC(C(=O)Nc2cccc(OCc3ccc(-c4ccccc4)cc3)c2)CC1`, the results for the Ki in assay [7] and in assay [4] were 40.4 µM and 5.2 µM, respectively. The IC50 in assay [5] was determined as 400 µM; in assay [6], 244 µM.
On to `COc1ccc(NC(=O)C2CCCNC2)cc1` (centres undefined), for which, in [5], 983 µM corresponded to half-maximal inhibition (IC50).
In assay [3], `O=C(Nc1cccc(OCc2ccc(F)cc2)c1)C1CCCNC1` (centres undefined) showed an inhibition of less than 30%. The Ki in assay [4] was determined as 260 µM. The IC50 in assay [5] was 103 µM; in assay [6], 70 µM.
`CCCCCCOc1cccc(NC(=O)C2CCCNC2)c1` (centres undefined): the inhibition in assay [3] and in [9] was less than 30% throughout. The 50% inhibitory concentration (IC50) in assay [5] turned out to be 113 µM.
For `O=C(Nc1cccc(OCc2ccc(-c3c(F)cc(F)cc3F)cc2)c1)C1CCNCC1`, the results for the Ki in assay [7] and in assay [4] were 26.7 µM and 9.47 µM, respectively. Further, the inhibition in assay [8] is less than 30%.

A word on the Ki: it is the dissociation constant of the complex between target and ligand, obtained from inhibition or displacement. High values mean weaker binding, low ones tighter binding. The inhibition is the share of the control response that was lost under treatment. Usually IC50 stands for the concentration that gives 50% inhibition. Low readings indicate greater potency in that assay, high ones weaker potency in that assay.
